V1R ag counter: V1a receptor agonism, counter-screen for OXTR agonists; CHO-V1R cells, Fluo-8 calcium fluorescence, agonist mode; 0% DMSO, 100% 3 nM vasopressin; P37288; hit rate 0.25% among 320,000; AID 2797; activation, % at 3 µM;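 active = activation above the mean activation of all tested compounds plus 3 SD, per screening run, cut at about 20% in these data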;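 note: signal is peak over basal fluorescence ratio across a 100 second FLIPR read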
Target sequence (P37288 whole entry, looked up): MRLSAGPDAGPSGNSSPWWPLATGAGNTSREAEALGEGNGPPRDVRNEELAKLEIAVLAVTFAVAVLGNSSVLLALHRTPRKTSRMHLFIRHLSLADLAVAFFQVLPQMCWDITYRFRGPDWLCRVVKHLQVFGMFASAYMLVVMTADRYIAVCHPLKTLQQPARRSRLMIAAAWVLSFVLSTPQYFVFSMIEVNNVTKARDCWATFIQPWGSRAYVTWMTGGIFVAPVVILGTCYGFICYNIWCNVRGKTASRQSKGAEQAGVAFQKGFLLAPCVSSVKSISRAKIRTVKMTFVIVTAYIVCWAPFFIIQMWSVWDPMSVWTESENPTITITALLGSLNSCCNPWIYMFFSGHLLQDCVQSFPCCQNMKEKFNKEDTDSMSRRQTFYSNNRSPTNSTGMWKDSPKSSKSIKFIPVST
OXTR potentiate: potentiates the human oxytocin receptor response; P30559; CHO-OTR cells, Fluo-8 calcium fluorescence, potentiator mode; 0% = oxytocin EC15, 100% = EC100; activation, % at 3 µM; hit rate 0.061% among 320,000; AID 2445;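 active = activation above that plate's cutoff, the mean activation of tested compounds plus 3 SD, cut at about 6.6% in these data, passing the limit was not always enough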;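 note: 100% uses oxytocin at 75 nM as the full agonist control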
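test system = CHO-OTR cells, human receptor | compound = single-point 3.0 µM | schedule = 6 min compound pre-incubation at room temperature, 100 s kinetic read | signal = Fluo-8 no-wash calcium dye fluorescence, excitation 470-495 nm, emission 515-575 nm | repeats = single well per compound, singlicate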
TRPN1 ag: activates the zebrafish TRPN1 channel; HEK293 zebrafish TRPN1-YFP, Fluo-8 calcium fluorescence; 100% = response to 87 µM carbachol; activation, % at 3 µM; hit rate 0.18% among 220,000; AID 1424;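 active = activation above its plate's cutoff, the mean activation of test wells on that plate plus 3 SD, cut at about 19% in these data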;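 note: 0% = DMSO alone and 100% = 87 µM carbachol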
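Material: zebrafish TRPN1-YFP in HEK293 cells; Doses: single test compound dose, 3 µM nominal, 0.3% DMSO; Timing: dye loading 1 h at 37 °C, then 30 min room temperature; Technique: intracellular calcium fluorescence with Fluo-8; Benchmarks: high carbachol 87 µM, low DMSO alone.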
TRPML3 ag: human mucolipin-3 channel agonism | Q8TDD5 | HEK293 TRPML3-YFP, Fluo-8 calcium fluorescence; 100% = the carbachol control signal | activation, % at 3 µM | hit rate 0.29% among 220,000;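 active = activation above its plate's cutoff, the mean activation of the plate's test wells plus 3 SD, cut at about 12% in these data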;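 note: 0% = DMSO only wells and 100% = carbachol wells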
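Test system – HEK293 line with stable expression of human TRPML3-YFP channel · Control set – carbachol 87 µM final as high control (100%), DMSO as low control (0%) · Signal – Fluo-8 calcium dye fluorescence, ex 470-495, em 515-575 nm · Incubation – 1-h 37 °C dye load, 5-s basal, 120-s post-compound reads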
OXTR ag: agonists of human oxytocin receptor. CHO-OTR cells, Fluo-8 calcium fluorescence; normalized: DMSO 0%, oxytocin 100%. hit rate 0.32% among 320,000. activation, % at 3 µM;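 active = activation above the mean of all tested compounds plus 3 SD, cutoff set per screening run, cut at about 20% in these data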;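 note: peak over basal fluorescence ratio from a 100 s FLIPR kinetic read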
Numbers without * were called inactive. Sampled rows, rich in hits. Any-hit rate of the full collection: about 0.55%.

What do the screens show for `CCN(CC)c1ccc2cc(-c3nc(-c4ccc(OC)cc4)cs3)c(=O)oc2c1`?
V1R ag counter: 297*; OXTR potentiate: -21; TRPN1 ag: 64*; TRPML3 ag: 67*; OXTR ag: 454*

How did COc1ccc(CCNC(=O)Cn2cnc3sc(C)c(-c4ccc(F)cc4)c3c2=O)cc1OC do in these assays?
V1R ag counter: 23*; OXTR potentiate: -36; TRPN1 ag: 11; TRPML3 ag: 6; OXTR ag: 20*

How did Cc1cc(/C=C2/C(=O)N(C)C(=S)N2C)ccc1N1CCCC1 do in these assays?
V1R ag counter: 29*; OXTR potentiate: -21; TRPN1 ag: 7; TRPML3 ag: 4; OXTR ag: 23*

Results for N#CNC(=Nc1cccc(F)c1)SCc1cccc(F)c1 ?
V1R ag counter: 10; OXTR potentiate: -10; TRPN1 ag: 16; TRPML3 ag: 13*; OXTR ag: 9

What do the screens show for `COc1ccc(-c2cn3cc(C(F)(F)F)cc(Cl)c3n2)cc1`?
V1R ag counter: -1; OXTR potentiate: 11*; TRPN1 ag: 0; TRPML3 ag: 0; OXTR ag: -2

How did COc1ccc(C(=O)NC(=S)NNC(=O)[C@H]2C[C@@H]2c2ccccc2)cc1OC do in these assays?
V1R ag counter: 3; OXTR potentiate: -12; TRPN1 ag: 5; TRPML3 ag: 7; OXTR ag: 3

How did Cc1ccc2nc(N(CCCN(C)C)C(=O)CS(=O)(=O)c3ccccc3)sc2c1 do in these assays?
V1R ag counter: 1; OXTR potentiate: -1; OXTR ag: 4

What do the screens show for `COc1ccccc1CCC(=O)N(Cc1ccccc1)c1c(N)n(Cc2ccccc2)c(=O)[nH]c1=O`?
V1R ag counter: -1; OXTR potentiate: -6; OXTR ag: -2

Results for O=C(O)c1ccccc1-c1ccc(/C=C/c2cc(C(F)(F)F)[nH]c(=O)n2)o1 ?
TRPN1 ag: 81*; TRPML3 ag: 28*

What do the screens show for `COc1ccc(N=C2SCC(=O)N2CCc2ccc(OC)c(OC)c2)cc1`?
V1R ag counter: 2; OXTR potentiate: -6; TRPN1 ag: 5; TRPML3 ag: 2; OXTR ag: 1

What do the screens show for `CCN(CC)C(=O)C1CCN(c2ncnc3c2cnn3-c2ccc(C)cc2C)CC1`?
V1R ag counter: -1; OXTR potentiate: -12; TRPN1 ag: 0; TRPML3 ag: 1; OXTR ag: -1

Results for S=C(NCCCc1ccccc1)Nc1ccccc1Cl ?
V1R ag counter: 6; OXTR potentiate: -11; TRPN1 ag: 145*; TRPML3 ag: 2; OXTR ag: 5

What do the screens show for `O=C(COC(=O)CCNS(=O)(=O)c1cccs1)Nc1ccccc1`?
V1R ag counter: 1; OXTR potentiate: 1; OXTR ag: 2

Results for Cc1c(NC(=O)COc2cccc(Br)c2)c(=O)n(-c2ccccc2)n1C ?
V1R ag counter: 2; OXTR potentiate: -12; OXTR ag: 0

What do the screens show for `Cc1ccc(Oc2ccc(S(=O)(=O)Nc3ccc(C(=O)O)cc3)cc2)cc1`?
V1R ag counter: 1; OXTR potentiate: -1; OXTR ag: 2

How did O=C1/C(=C/c2ccc(N3CCCC3)cc2)NC(=S)N1C1CC1 do in these assays?
V1R ag counter: 84*; OXTR potentiate: -15; TRPN1 ag: 9; TRPML3 ag: 7; OXTR ag: 115*

Results for CCOC(=O)C1CN(S(=O)(=O)c2ccc(C)cc2)CCN1S(=O)(=O)c1ccc(C)cc1 (configuration not stated) ?
V1R ag counter: 1; OXTR potentiate: -4; TRPN1 ag: 21*; TRPML3 ag: 0; OXTR ag: 0

How did COc1ccccc1-c1cc(C(=O)NC2CCN(C)CC2)c2ccc(Cl)c(C)c2n1 do in these assays?
V1R ag counter: 12; OXTR potentiate: -3; OXTR ag: 20*

What do the screens show for `CCCC(=O)Nc1ccc(C(=O)NNC(=S)NC(=O)c2cccs2)cc1`?
V1R ag counter: -1; OXTR potentiate: -3; TRPN1 ag: -2; TRPML3 ag: -1; OXTR ag: -2

Screens from PubChem BioAssay.
